According to PMC2846993 (Biochimica et biophysica acta, 2010):
Several values for one entry are separate records, joined by “and”; a condition that tells them apart may be missing. Equal entries are not always repeated.

How the values were obtained:
[1] = Sedimentation equilibrium / self-association; format: physicochemical; conditions: PAM 22 μM, 20 °C, representative scan at 15,000 rpm
Procedure, shortened: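 Test protein at 22 μM final in 10 mM HEPES/100 mM NaCl, pH 7.4, at 20 °C. Centrifuged at 10,000 and 15,000 rpm. Apparent molecular weight came from a global fit of three scans at both speeds. Radius vs absorbance was simulated for the purely monomeric protein.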

[2] = biological target: Glu^1-Pg activation by SK (Homo sapiens, UniProt P00747); assay: SK-mediated; format: biochemical, human Glu^1-Pg; SK from Streptococcus equisimilis
[3] = biological target: Wild type (wt) human Glu^1-Pg (plasminogen) (human); assay: SPR
[4] = biological target: T1, Glu^1-Pg activation by uPA (Homo sapiens, UniProt P00747); conditions: 6-AHA, acetate buffer; ref [34]; cited from earlier work
T1 sequence (P00747 20-810 limits assumed): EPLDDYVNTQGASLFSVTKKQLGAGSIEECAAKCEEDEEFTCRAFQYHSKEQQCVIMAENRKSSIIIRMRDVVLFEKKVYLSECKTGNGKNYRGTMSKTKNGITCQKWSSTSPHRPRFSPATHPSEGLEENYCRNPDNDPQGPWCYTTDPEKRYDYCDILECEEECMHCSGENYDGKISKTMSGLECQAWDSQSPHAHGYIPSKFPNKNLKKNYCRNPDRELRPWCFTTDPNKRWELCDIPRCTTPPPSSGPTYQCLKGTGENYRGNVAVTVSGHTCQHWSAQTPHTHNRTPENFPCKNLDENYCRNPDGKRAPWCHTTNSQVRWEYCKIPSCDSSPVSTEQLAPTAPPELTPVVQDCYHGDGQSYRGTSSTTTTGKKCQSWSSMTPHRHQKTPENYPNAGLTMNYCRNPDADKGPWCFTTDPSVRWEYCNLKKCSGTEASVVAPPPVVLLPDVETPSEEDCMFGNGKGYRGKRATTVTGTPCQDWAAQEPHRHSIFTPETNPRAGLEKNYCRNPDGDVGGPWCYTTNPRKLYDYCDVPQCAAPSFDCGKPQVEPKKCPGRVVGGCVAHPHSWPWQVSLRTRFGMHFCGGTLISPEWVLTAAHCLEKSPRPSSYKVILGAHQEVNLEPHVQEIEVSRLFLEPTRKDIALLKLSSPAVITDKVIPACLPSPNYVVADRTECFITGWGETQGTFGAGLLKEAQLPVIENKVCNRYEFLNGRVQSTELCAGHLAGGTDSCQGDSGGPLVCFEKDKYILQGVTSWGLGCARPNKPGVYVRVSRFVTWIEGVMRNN

[5] = test system: Glu^1-Pg; conditions: saturating amounts of 6-AHA, Cl^−-containing buffer; ref [14],[19],[20]; cited from earlier work
[6] = biological target: T1, Glu^1-Pg activation by uPA; assay: uPA-catalyzed Pg activation, chromogenic substrate S-2251; format: biochemical; conditions: 1 mM 6-AHA

Compound	Kd [3]	koff [3]	kon [3]	other results
wt-PAM: Pg-binding group A streptococcal M-like protein, GAS strain NS13, full-length wild type (VEKLTADAELQRLKNERHEEAELERLKSEY)	–	–	–	apparent molecular weight (Mw,app), self-association [1]: 71600; increase in SK-mediated Pg activation rate ([2]; 20 nM PAM, Pg 80 nM, equimolar SK, 10 mM HEPES/100 mM NaCl, pH 7.4): 3.6 fold; enhancement in Pg conversion rate by SK ([2]; 500 nM PAM, Cl^− buffer (data not shown)): 220 fold
R^101A/H^102A PAM (RH-PAM) (from UniProt P49054 30-384) (natural protein)	424 nM and 731 nM	0.014 s⁻¹	33000 M⁻¹ s⁻¹	–
K^98A/R^101A/H^102A/E^104A/K^111A PAM (KRHEK-PAM) (from UniProt P49054 30-384) (natural protein)	50 nM	0.017 s⁻¹	340000 M⁻¹ s⁻¹	–
NCCCCCC(=O)O [6-AHA, 6-aminohexanoic acid]	–	–	–	increase in Pg conversion by uPA [4]: 1.2 fold; decrease in sedimentation coefficient (S°20,w) of Pg [5]: approximately 1 unit; rate enhancement of uPA-catalyzed Pm generation ([6]; Cl^− buffer (data not shown)): 2.2 fold; rate enhancement of uPA-catalyzed Pm generation ([6]; acetate buffer (data not shown)): 1.1 fold
Wt-PAM (Pg-binding group A streptococcal M-like protein, GAS strain NS13) (from UniProt P49054 30-384) (natural protein)	23 nM and 33 nM	0.0079 s⁻¹	340000 M⁻¹ s⁻¹	–
K^98A/K^111A PAM (KK-PAM) (from UniProt P49054 30-384) (natural protein)	38 nM and 44 nM	0.0095 s⁻¹	250000 M⁻¹ s⁻¹	–
